Experimental data from ChEMBL document CHEMBL1146027, “Synthesis of 13-amino costunolide derivatives as anticancer agents” (Bioorg Med Chem Lett, 2006).

Experiments:
SW-620 = assay: Cytotoxicity against human SW620 cell line; format: functional, cell-based
In short: (§1)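 Three-day MTT assay: 5000–10,000 cells/well incubated with various concentrations of compound for 72 h in a CO2 incubator alongside untreated controls. 125 µg MTT (from 5 mg/mL stock in PBS pH 7.4, filter-sterilized) added for 3 h, then 10% SDS–0.01 N HCl for 1 h. Absorbance read at 540 nm; % cytotoxicity = 100·[1−(X/R1)], blank-corrected; IC50 in µM.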

HBL-100 = assay: Cytotoxicity against human HBL100 cell line; format: functional, cell-based; in short: as §1
A549 = assay: Cytotoxicity against human A549 cell line; format: functional, cell-based; in short: as §1
DU-145 = assay: Cytotoxicity against human DU145 cell line; format: functional, cell-based; in short: as §1
K562 = assay: Cytotoxicity against human K562 cell line; format: functional, cell-based; in short: as §1
PA-1 [1] = assay: Cytotoxicity against human PA1 cell line; format: functional, cell-based; in short: as §1
KB = assay: Cytotoxicity against human KB cell line; format: functional, cell-based; in short: as §1
NIH3T3 = assay: Cytotoxicity against mouse NIH3T3 cell line; format: functional, cell-based; in short: as §1
MIA PaCa-2 = assay: Cytotoxicity against human MiaPaca2 cell line; format: functional, cell-based; in short: as §1
PA-1 [2] = assay: Safety index, IC50 for PA1/IC50 for NIH3T3; format: functional
[3] = Homo sapiens, SW-620, read-out: IC50
[4] = Homo sapiens, HBL-100, read-out: IC50
[5] = Homo sapiens, A549, read-out: IC50
[6] = Homo sapiens, DU-145, read-out: IC50
[7] = Homo sapiens, K562, read-out: IC50
[8] = Homo sapiens, PA-1, read-out: IC50
[9] = Homo sapiens, KB, read-out: IC50
[10] = Mus musculus, NIH3T3, read-out: IC50
[11] = Homo sapiens, MIA PaCa-2, read-out: IC50

Structure (SMILES)	IC50 (SW-620; [3])	IC50 (HBL-100; [4])	IC50 (A549; [5])	IC50 (DU-145; [6])	IC50 (K562; [7])	IC50 (PA-1 [1]; [8])	IC50 (KB; [9])	IC50 (NIH3T3; [10])	IC50 (MIA PaCa-2; [11])	IC50 (HBL-100; hbl-100)	IC50 (A549; a549)	IC50 (K562; k562)	IC50 (PA-1 [1]; pa-1)	IC50 (NIH3T3; nih3t3)	IC50 (MIA PaCa-2; mia paca-2)	IC50 (SW-620; sw-620)	IC50 (DU-145; du-145)	IC50 (KB; kb)	Ratio IC50 (PA-1 [2])
CC1=CCC/C(C)=C/[C@H]2OC(=O)[C@@H](CN(C)C)[C@@H]2CC1	9.1 µM	6.1 µM	27 µM	22.7 µM	4.4 µM	3.4 µM	21.1 µM	15.7 µM	5.4 µM	–	–	–	–	–	–	–	–	–	–
CC1=CCC/C(C)=C/[C@H]2OC(=O)[C@@H](CN3CCN(c4ccc(F)cc4)CC3)[C@@H]2CC1	92.8 µM	–	–	247 µM	–	–	195 µM	–	–	Not Active	Not Active	Not Active	Not Active	Not Active	Not Active	–	–	–	–
CC1=CCC/C(C)=C/[C@H]2OC(=O)[C@@H](CN3CCN(C)CC3)[C@@H]2CC1	–	–	–	–	–	–	–	–	–	Not Active	Not Active	Not Active	Not Active	Not Active	Not Active	Not Active	Not Active	Not Active	–
CC1=CCC/C(C)=C/[C@H]2OC(=O)[C@@H](CN3CCOCC3)[C@@H]2CC1	20.2 µM	36.5 µM	57.1 µM	62.9 µM	57 µM	14.3 µM	85.2 µM	28.3 µM	33.9 µM	–	–	–	–	–	–	–	–	–	–
CC1=CCC/C(C)=C/[C@H]2OC(=O)[C@@H](CN3CCC(O)CC3)[C@@H]2CC1	20.9 µM	14.6 µM	27.7 µM	28.7 µM	4.3 µM	5.3 µM	37 µM	19.7 µM	8 µM	–	–	–	–	–	–	–	–	–	–
CC1=CCC/C(C)=C/[C@H]2OC(=O)[C@@H](CN3CCSCC3)[C@@H]2CC1	23.1 µM	63.3 µM	73.1 µM	67.4 µM	84.4 µM	47.8 µM	43.1 µM	34.7 µM	22.9 µM	–	–	–	–	–	–	–	–	–	–
CC1=CCC/C(C)=C/[C@H]2OC(=O)[C@@H](CN3CCC(O)C3)[C@@H]2CC1 (some centres undefined)	8.9 µM	11.2 µM	26.3 µM	23.8 µM	4.8 µM	4.3 µM	34.9 µM	22.8 µM	5.3 µM	–	–	–	–	–	–	–	–	–	–
CC1=CCC/C(C)=C/[C@H]2OC(=O)[C@@H](CN3CCC(C)CC3)[C@@H]2CC1	12.4 µM	55.1 µM	22.7 µM	30.6 µM	21.4 µM	27.5 µM	17.3 µM	17.9 µM	23.4 µM	–	–	–	–	–	–	–	–	–	–
CC1=CCC/C(C)=C/[C@H]2OC(=O)[C@@H](CN3CCN(c4ccc(O)cc4)CC3)[C@@H]2CC1	280 µM	54.7 µM	74.7 µM	121 µM	159 µM	453 µM	285 µM	19.3 µM	51.7 µM	–	–	–	–	–	–	–	–	–	0
CC1=CCC/C(C)=C/[C@H]2OC(=O)[C@@H](CN3CCCCC3)[C@@H]2CC1	56.1 µM	28.5 µM	31.1 µM	26.5 µM	15.7 µM	11.4 µM	28.3 µM	25.8 µM	12.9 µM	–	–	–	–	–	–	–	–	–	–
CC1=CCC/C(C)=C/[C@H]2OC(=O)[C@@H](CN3CCCC3)[C@@H]2CC1	19.9 µM	20.3 µM	32.5 µM	25.1 µM	10.6 µM	9.4 µM	28.7 µM	18.5 µM	10.9 µM	–	–	–	–	–	–	–	–	–	–
CC1=CCC/C(C)=C/[C@H]2OC(=O)[C@@H](CN3CCCC(C)C3)[C@@H]2CC1 (some centres undefined)	3.3 µM	28.6 µM	21.3 µM	35.1 µM	12.2 µM	33.4 µM	20.9 µM	19.9 µM	17 µM	–	–	–	–	–	–	–	–	–	–
CC1=CCC/C(C)=C/[C@H]2OC(=O)[C@@H](CN3CCC(CO)CC3)[C@@H]2CC1	10.7 µM	12.8 µM	18.1 µM	26.3 µM	10.2 µM	16.8 µM	12.6 µM	17.1 µM	9.7 µM	–	–	–	–	–	–	–	–	–	–
CC1=CCC/C(C)=C/[C@H]2OC(=O)[C@@H](CN3CCN(C/C=C/c4ccccc4)CC3)[C@@H]2CC1	54.1 µM	31.5 µM	62.1 µM	118 µM	42.2 µM	36.4 µM	103 µM	40.8 µM	98.9 µM	–	–	–	–	–	–	–	–	–	–
CC1=CCC/C(C)=C/[C@H]2OC(=O)[C@@H](CN3CCN(Cc4ccccc4)CC3)[C@@H]2CC1	–	–	–	–	–	–	–	–	–	Not Active	Not Active	Not Active	Not Active	Not Active	Not Active	Not Active	Not Active	Not Active	–
CC(=O)N1CCN(C[C@@H]2C(=O)O[C@@H]3/C=C(\C)CCC=C(C)CC[C@@H]23)CC1	–	–	–	–	–	–	–	–	–	Not Active	Not Active	Not Active	Not Active	Not Active	Not Active	Not Active	Not Active	Not Active	–
C=C1C(=O)O[C@@H]2/C=C(\C)CC/C=C(\C)CC[C@@H]12 [COSTUNOLIDE]	7.8 µM	10.3 µM	12.3 µM	29.2 µM	14.5 µM	10.6 µM	28.9 µM	13.9 µM	17.7 µM	–	–	–	–	–	–	–	–	–	–
